KCNK9 block: blocks the human KCNK9 two-pore domain potassium channel | HEK293 KCNK9, FluxOR thallium flux fluorescence; hits give low values | B-score at 10 µM | Q9NPC2 | actives 1.2% (n = 310,000);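 active means ratio B-score over 3 SD below the library mean, with starting fluorescence within 5 SD of its mean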;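 further: negative B-score means less thallium flux so channel inhibition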
hERG rescue: shields human hERG channel from block by proarrhythmic agents; AID 1511; activation (rescue from dofetilide block), less the hit threshold, % at 10 µM; CHO-hERG, FluxOR thallium flux, dofetilide IC70 present; actives 0.51% (n = 310,000);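 active means activation above the mean of controls blocked by dofetilide plus 5 SD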;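 further: thallium influx through hERG after potassium depolarization seen as dye fluorescence rise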
Target sequence (Q12809 whole entry, looked up): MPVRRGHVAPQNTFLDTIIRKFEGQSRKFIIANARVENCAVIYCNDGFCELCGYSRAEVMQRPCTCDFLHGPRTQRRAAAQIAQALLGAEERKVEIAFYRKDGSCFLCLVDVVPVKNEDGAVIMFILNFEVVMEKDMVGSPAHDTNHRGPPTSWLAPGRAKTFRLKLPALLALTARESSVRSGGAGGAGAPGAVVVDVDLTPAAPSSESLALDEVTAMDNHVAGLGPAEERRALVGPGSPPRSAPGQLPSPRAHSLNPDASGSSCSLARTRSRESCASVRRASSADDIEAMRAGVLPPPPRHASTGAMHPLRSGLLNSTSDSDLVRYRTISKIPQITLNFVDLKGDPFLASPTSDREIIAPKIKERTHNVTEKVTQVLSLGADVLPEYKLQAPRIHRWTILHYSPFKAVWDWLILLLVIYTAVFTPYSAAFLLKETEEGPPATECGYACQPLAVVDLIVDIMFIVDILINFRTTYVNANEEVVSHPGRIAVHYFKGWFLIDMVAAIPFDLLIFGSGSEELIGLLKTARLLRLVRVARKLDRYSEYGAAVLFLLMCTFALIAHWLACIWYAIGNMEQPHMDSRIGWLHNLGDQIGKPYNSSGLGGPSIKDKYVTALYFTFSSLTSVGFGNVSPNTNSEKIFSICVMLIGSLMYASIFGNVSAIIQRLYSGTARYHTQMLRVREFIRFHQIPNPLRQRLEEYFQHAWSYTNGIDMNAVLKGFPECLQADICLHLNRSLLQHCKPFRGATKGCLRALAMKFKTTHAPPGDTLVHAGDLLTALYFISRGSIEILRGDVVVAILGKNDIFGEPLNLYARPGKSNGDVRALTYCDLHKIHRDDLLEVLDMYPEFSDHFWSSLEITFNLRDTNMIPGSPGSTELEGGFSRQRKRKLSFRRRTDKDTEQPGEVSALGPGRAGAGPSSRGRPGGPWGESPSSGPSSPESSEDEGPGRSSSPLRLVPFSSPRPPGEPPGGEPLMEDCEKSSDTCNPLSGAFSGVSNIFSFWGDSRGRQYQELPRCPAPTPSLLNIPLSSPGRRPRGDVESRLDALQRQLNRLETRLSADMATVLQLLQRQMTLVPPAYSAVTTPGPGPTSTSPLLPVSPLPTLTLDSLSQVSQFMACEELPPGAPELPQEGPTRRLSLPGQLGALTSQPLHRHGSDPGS
KCNQ1 act: potentiates or activates the human KCNQ1 potassium channel; P51787; AID 2648; B-score at 10 µM; CHO-K1 KCNQ1, thallium flux FluxOR fluorescence; hits give high values; actives 0.35% (n = 310,000);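 active means fluorescence ratio B-score, a plate-corrected score, at least three library SD, with initial intensity B-score within 5 SD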
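System: Stable KCNQ1 CHO-K1 line | Incubation: 90 min dye loading and 20 min compound exposure, both at room temperature | Measure: Ratio B score | Medium: Assay buffer for compound exposure, DMSO matched across wells | Compound dosing: Single-concentration screen | Probe or stimulus: K+/Tl+ depolarizing stimulus | Measured by: Kinetic FluxOR fluorescence, 10 s baseline plus 110 s post-stimulus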
KCNQ1 block: human KCNQ1 channel inhibition; P51787; CHO-K1 KCNQ1, FluxOR thallium flux fluorescence; hits give high values; B-score at 10 µM; actives 1.3% (n = 310,000);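 active means compounds whose thallium flux B-score, printed positive for inhibition, exceeds three library SD while starting fluorescence stays within three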;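 further: channel opened by potassium depolarization with thallium stimulus after 20 min compound exposure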
KCC2 mod: KCC2 (human) Cl- transport modulation | AID 1456 | KCC2 cells, thallium flux FluoZin-2 fluorescence | actives 2.2% (n = 190,000) | Q9H2X9 | B-score of Tl+ flux slope (higher = more flux/activation; lower = inhibition) at 10 µM;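 active means thallium flux slope and its plate-corrected score both differing from the plate sample mean at a set confidence after two filtering rounds, in either direction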;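 further: slope of fluorescence scaled to starting intensity during 10 to 20 s after thallium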
KCNK3 block: human KCNK3 channel inhibition, primary screen; O14649; CHO-KCNK3 thallium flux, FluxOR fluorescence; hits give low values; B-score at 10 µM; actives 0.84% (n = 340,000); AID 602410;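 active means B-score under library mean minus 4 SD, starting fluorescence ratio at most library mean plus 5 SD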;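 further: more negative B-score means stronger inhibition of thallium flux through KCNK3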
KCC2 secondary: KCC2 (human) modulation, secondary assay. shares compounds with KCC2 mod. HEK293-KCC2, thallium flux, FluoZin2 fluorescence; hits give high values. normalised thallium flux (F/F0 slope) at 10 µM. actives 15% (n = 3,700). AID 1713;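 active means thallium flux slope above the same plate's solvent-only control mean plus 3 SD; inconclusive means the two replicate wells disagree; inactive means no significant difference from solvent-only control wells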
KCC2 bumet counter: thallium flux despite bumetanide block in KCC2 cells, secondary assay 3; actives 49% (n = 3,700); HEK293-KCC2 + bumetanide/ouabain, thallium flux FluoZin2; hits give high values; AID 1714; shares compounds with KCC2 mod; normalized thallium flux at 10 µM;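 active means thallium entry rate above the same plate's blocked-transporter control wells by more than 3 SD; inconclusive means the two repeat wells disagree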;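 further: raw slope of fluorescence over initial fluorescence between 10 and 20 s after thallium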
KCC2 sec2: KCC2 (human) modulation, second secondary assay. shares compounds with KCC2 mod. HEK293-KCC2, thallium flux FluoZin2 fluorescence; actives lie on both sides; F/F0 rise rate, 10–20 s post-thallium. normalized thallium flux at 10 µM. actives 23% (n = 3,700). AID 1715;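 active means thallium flux slope more than 3 SD above or below the plate's solvent-only control mean, mostly below; inconclusive means the two repeat wells disagreed; inactive means no significant shift from solvent-only controls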;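 further: raw slope with 0.1% DMSO as baseline and bumetanide as block control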
HEK counter1: acts in parental HEK cells, KCC2 counter-screen; shares compounds with KCC2 mod; HEK293 parental cells, thallium flux FluoZin2, ouabain; baseline-ratio fluorescence slope, 10–20 s after thallium; thallium flux rate (normalised fluorescence) at 10 µM; actives 46% (n = 3,700); AID 1716;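 active means thallium flux rate significantly above the same plate's solvent-only control wells, beyond their mean plus 3 SD; inconclusive means the two replicate wells gave conflicting results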
KCC2 retest ouab: confirmation of human KCC2 modulators with ouabain; actives 48% (n = 3,700); shares compounds with KCC2 mod; HEK293-KCC2, thallium flux FluoZin2 fluorescence; bidirectional: low = inhibitor, high = activator; AID 1717; raw Tl+ flux slope (below DMSO = inhibition, above = activation) at 10 µM;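 active means thallium flux slope beyond 3 SD from same-plate DMSO control mean in most replicates, usually higher, sometimes lower; inconclusive means repeat tests gave conflicting results; inactive means no significant difference from controls in most replicates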;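 further: slope of initial-normalized fluorescence between seconds 10 and 20 after thallium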
HEK counter2: counter-screen for KCC2 modulators: effect in parental HEK293 cells | shares compounds with KCC2 mod | thallium flux FluoZin-2 fluorescence slope | thallium flux slope at 10 µM | actives 33% (n = 3,700) | AID 1718;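 active means thallium flux slope above the same plate's solvent-control mean plus 3 SD in both duplicate wells; inconclusive means duplicate wells that disagreed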;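 further: run without ouabain in cells lacking the KCC2 cotransporter; slope of fluorescence scaled to its starting value between 10 and 20 s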
* hit, by the source's call; i = inactive; ? = inconclusive; . = no result given. Shown are actives, neighbours in structure and some others; about 4.1% of the full set was active somewhere.

SMILES	KCNK9 block	hERG rescue	KCNQ1 act	KCNQ1 block	KCC2 mod	KCNK3 block	KCC2 secondary	KCC2 bumet counter	KCC2 sec2	HEK counter1	KCC2 retest ouab	HEK counter2
NC(=O)C1CCN(Cc2cccc(OCc3ccccc3)c2)CC1	i	-0.3	i	i	.	i	.	.	.	.	.	.
O=C(NC(=S)Nc1ccc2c(c1)OCCO2)c1ccco1	i	-7.8	i	i	99.9*	i	0.0228*	0.0995*	0.04	0.0834*	0.0702*	0.0425*
CCOC(=O)N=Nc1c(O)n(Cc2ccccc2)c2ccccc12	i	-12.1	i	i	6.88*	i	0.00571	0.0125*	0.0342	0.0121*	0.0229	0.0139*
O=C(Nc1ccccc1Cl)N1CCN(c2ccc3nnc(-c4ccc(F)cc4)n3n2)CC1	i	-17.8	i	i	-3.92*	i	0.00921	0.00715	0.0301	0.00926*	0.0189	0.0103
Cc1ccc(NC(=O)c2ccccc2-c2ccc(C(F)(F)F)cc2)cc1S(=O)(=O)N1CCOCC1	i	-3.9	i	i	3.8*	i	0.00554	0.00524	0.0271	0.00737	0.0178	0.0113
S=C(Nc1ccccc1)Nc1cccc(Cl)c1Cl	i	-17.5	i	i	17.1*	i	0.00532	0.0161*	0.0319	0.0121*	?	0.0138*
CC(OC(=O)c1cccs1)C(=O)NCc1ccc2c(c1)OCO2 (stereo not drawn)	i	-12.0	i	i	1.2	i	.	.	.	.	.	.
COc1ccc(C(=O)OCC(=O)N2CCCCCC2)cc1S(=O)(=O)N1CCOCC1	.	.	.	.	.	i	.	.	.	.	.	.
O=C(NCC1CCCN(C(=O)c2cccnc2)C1)c1ccc(-c2ccccc2)cc1 (stereo not drawn)	i	-6.9	i	i	-7.6*	i	0.00902	0.00701	0.0271*	0.00449	0.0161*	0.0115
CC[n+]1c(/C=C/N(C)c2ccccc2)oc2ccc(Cl)cc21	i	-19.7	i	i	0.992	i	.	.	.	.	.	.
Cc1c(C#N)c2ccccc2n1CC(=O)O	i	-10.3	i	i	-0.357	i	.	.	.	.	.	.
O=C(Nc1nccs1)C1CCCN1/C=C/C(=O)C(F)(F)F (stereo not drawn)	i	-2.2	i	i	.	i	.	.	.	.	.	.
CCOC(=O)C1=C(Cc2ccc(OC)cc2)C(=O)c2ccccc2C1=O	.	.	.	.	6.57*	i	0.00756	0.00824*	0.0305	0.0113*	0.0183	?
CC(=O)c1ccc(Nc2nc(=O)c3cccnc3s2)cc1	i	-5.1	i	i	.	i	.	.	.	.	.	.
CN(c1ccc(OCc2nnc(-c3ccccc3)o2)cc1)S(=O)(=O)c1ccccc1	i	-7.1	i	i	-4.17*	i	0.0171	?	0.0299	0.00573*	0.0144	0.00927
CC(NC(=O)CCNS(=O)(=O)c1ccc2c(c1)c(=O)n(C)c(=O)n2C)c1ccccc1 (stereo not drawn)	i	-6.2	i	i	0.0247	i	.	.	.	.	.	.
COC(=O)C(NC(C)=O)(Nc1sc2c(c1C(N)=O)CCCC2)C(F)(F)F (stereo not drawn)	i	-13.1	i	i	.	i	0.00817	0.00587	0.0294	0.0069	0.02	0.00975
CC1=NN(c2nc(-c3ccccc3)cs2)C(=O)C1N=Nc1ccccc1 (stereo not drawn)	i	1.8	i	i	6.6*	i	0.00805	0.0505*	0.029	0.0146*	?	0.00905
CCOc1ccc(C(C(=O)NC2CCCC2)N(CCCO)C(=O)c2ccc(-c3ccccc3)[nH]2)cc1 (stereo not drawn)	i	-11.2	i	i	-5.69*	i	0.00866	0.00533	?	0.00383	0.0171*	0.0109
CCN(CC)c1ccc(NC(=O)c2ccccc2F)cc1	i	-6.3	i	i	-6.19*	i	0.0165	?	0.0289	0.00722	0.0145	0.00946
CCN(CC)C(=O)CC(c1ccc(OC)cc1)c1c(O)cc(OC)cc1OC (stereo not drawn)	i	-9.4	i	i	-0.293	i	.	.	.	.	.	.
CCOC(=O)c1cnn(-c2nc(OC)cc(OC)n2)c1C(F)(F)F	i	-6.8	i	i	-10.7*	i	0.00694	0.00427	0.0295	0.00732	0.0186	0.0103
CCCC(=O)Nc1cccc(-c2nc3cc(C)c(C)cc3o2)c1	i	-8.0	i	i	.	i	0.00559	0.00466	0.0308	0.00737	0.0193	0.0111
COc1cc(NC(=O)c2cc([N+](=O)[O-])ccc2NC(=O)CNCc2ccccn2)cc(OC)c1	i	-22.4	i	i	.	i	.	.	.	.	.	.
Cc1ccc(S(=O)(=O)N2c3ccccc3OCC2C(C)(C)C)cc1 (stereo not drawn)	i	-8.0	i	i	.	i	.	.	.	.	.	.
O=C(O)c1sccc1SCc1ccc(Cl)cc1Cl	i	-9.8	i	i	.	i	0.0153	0.00483	0.0217*	0.00554*	0.011*	0.00821
COc1ccc(CC(=O)Nc2ccc(S(=O)(=O)Nc3nc(C)cc(C)n3)cc2)cc1	i	-4.1	i	i	-5.89*	i	0.00898	0.009*	0.0328	0.0077	0.022	0.0107
NNC(=S)Nc1ccc(C(F)(F)F)cc1Cl	i	-9.0	i	i	16.2*	i	0.0107	0.03*	0.0353	0.02*	0.0261	0.0142*
COc1cc(/C=N/NC(=O)CN(Cc2ccccc2)S(=O)(=O)c2ccc3c(c2)OCCO3)ccc1O	i	-16.8	i	i	-4.43*	i	0.00844	0.00703	?	0.00629	0.0141*	0.0102
O=C(C(=O)N1CCCc2ccccc21)c1cn(CC(=O)N2CCOCC2)c2ccccc12	i	-7.7	i	i	1.14	i	.	.	.	.	.	.

Bioassay records (PubChem BioAssay)
